In publication PMC4245176 (Journal of Chemical Information and Modeling, 2014):
Entries after “also recorded” stand apart in the source; their conditions may differ.

How the values were obtained:
[1] = system: peripheral blood mononuclear cells (PBMCs); test: MTS cytotoxicity assay in PBMCs; format: cell-based, human; details: up to the highest test concentration of 100 μM
Procedure, shortened: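 Cytotoxicity was read by MTS addition alongside the 7-day HIV-1 infection of pooled PHA/IL-2-stimulated human PBMCs (5 × 10^4 cells/well, nine compound concentrations, triplicate wells). The maximum concentration tested was 100 μM. CC50 is the half-maximal cytotoxic concentration. TI = CC50/IC50, with IC50 taken from the RT-based antiviral readout against 89BZ167.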

[2] = system: HIV-1_89BZ167; test: PBMC-based HIV-1 replication assay; format: cell-based; details: HIV-1 replication in primary human PBMCs
Procedure, shortened: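 Fresh human PBMCs from HIV-1/HBV-seronegative donors were stimulated with 4 μg/mL PHA for 48–72 h and kept in 20 U/mL rhIL-2. Cells from ≥2 donors were pooled at 5 × 10^4 cells/well and infected with 89BZ167 (subtype B, CXCR4-tropic) at MOI ≅0.1 with nine compound concentrations (triplicate wells) for 7 days. Supernatant RT activity gave infection as % of compound-free control, from which IC50 was derived.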

[3] = target: HIV-1 CA Arg173Ala (Human immunodeficiency virus type 1 group M subtype B, UniProt P12493, R305A); test: SPR binding site analysis, mutant CA; details: 50 μM compound, equilibrium response normalized to theoretical Rmax
Procedure, shortened: (§1)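 Wild-type and Ala-mutant CA were amine-coupled to a GLH chip at 100 μg/mL in sodium acetate pH 4.5, after EDC (0.2 M)/sulfo-NHS (0.05 M) activation for 5 min at 25 °C, then capped with 1 M ethanolamine pH 8.0. Test compound was injected at 100 μL/min with a 2 min association. Rmax assumed 1:1 per surface. Responses from 12 replicate injections per surface were analysed.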

[4] = target: HIV-1 CA Asn139Ala (Human immunodeficiency virus type 1 group M subtype B, UniProt P12493, N271A); test: SPR binding site analysis, mutant CA; details: 50 μM compound, equilibrium response normalized to theoretical Rmax
Procedure, shortened: as §1

[5] = target: HIV-1 CA Ile37Ala (Human immunodeficiency virus type 1 group M subtype B, UniProt P12493, I169A); test: SPR binding site analysis, mutant CA; details: 50 μM compound, equilibrium response normalized to theoretical Rmax
Procedure, shortened: as §1

[6] = target: HIV-1 CA Pro38Ala (Human immunodeficiency virus type 1 group M subtype B, UniProt P12493, P170A); test: SPR binding site analysis, mutant CA; details: 50 μM compound, equilibrium response normalized to theoretical Rmax
Procedure, shortened: as §1

[7] = target: HIV-1 CA Lys170Ala (Human immunodeficiency virus type 1 group M subtype B, UniProt P12493, K302A); test: SPR binding site analysis, mutant CA; details: 50 μM compound, equilibrium response normalized to theoretical Rmax
Procedure, shortened: as §1

[8] = target: HIV-1 CA Gln179Ala (Human immunodeficiency virus type 1 group M subtype B, UniProt P12493, Q311A); test: SPR binding site analysis, mutant CA; details: 50 μM compound, equilibrium response normalized to theoretical Rmax
Procedure, shortened: as §1

[9] = target: HIV-1 CA Ser41Ala (Human immunodeficiency virus type 1 group M subtype B, UniProt P12493, S173A); test: SPR binding site analysis, mutant CA; details: 50 μM compound, equilibrium response normalized to theoretical Rmax
Procedure, shortened: as §1

[10] = target: HIV-1NL4-3 CA protein (Human immunodeficiency virus type 1 group M subtype B, UniProt P12493); test: SPR direct binding to immobilized CA
Procedure, shortened: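 CA was amine-coupled at 100 μg/mL in sodium acetate pH 4.5 onto an EDC/sulfo-NHS-activated GLH chip, with a nonspecific-antibody reference surface. A 10 mM DMSO stock of test compound was serially diluted 2-fold to 18.75–300 μM in PBS-T pH 7.4 with 5% DMSO. One-shot kinetics ran at 100 μL/min, 2 min association and 2 min dissociation. Buffer and reference responses were subtracted, and data were fitted to a 1:1 model.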

O=[N+]([O-])c1cccc(-c2nc3c4cc(I)ccc4c4ccccc4c3[nH]2)c1 [Compound 34, 5-iodo-2-(3-nitrophenyl)-1H-phenanthro[9,10-d]imidazole]
toxicity / viability of PBMCs [1]: no toxicity; also recorded: not toxic | improvement in antiviral potency over I-XW-053 (compound 1) [2]: 11 fold | effect of mutation on compound binding versus wild-type CA [3]: increase the interaction | effect of mutation on compound binding versus wild-type CA [4]: no effect | effect of mutation on compound binding versus wild-type CA [5]: no effect | effect of mutation on compound binding versus wild-type CA [6]: increase the interaction | effect of mutation on compound binding versus wild-type CA [7]: loss of favorable interactions; also recorded: major effect | effect of mutation on compound binding versus wild-type CA [8]: loss of favorable interactions | effect of mutation on compound binding versus wild-type CA [9]: loss of favorable interactions | Kd [10]: 11.8 ± 4.7 µM
